Source: ChEMBL document CHEMBL1135543, “Alpha(1)-adrenoceptor antagonists. 4. Pharmacophore-based design, synthesis, and biological evaluation of new imidazo-, benzimidazo-, and indoloarylpiperazine derivatives” (J Med Chem, 2002)

What was measured:
[1] = target: T1, Adrenergic receptor alpha-2 (Rattus norvegicus, UniProt P22086+P19328+P22909); experiment: Binding affinity against Alpha-2 adrenergic receptor by displacing [3H]rauwolscine radioligand in rat cortex membrane; type: cell membranes, Brain
T1 sequence (P22086 whole entry): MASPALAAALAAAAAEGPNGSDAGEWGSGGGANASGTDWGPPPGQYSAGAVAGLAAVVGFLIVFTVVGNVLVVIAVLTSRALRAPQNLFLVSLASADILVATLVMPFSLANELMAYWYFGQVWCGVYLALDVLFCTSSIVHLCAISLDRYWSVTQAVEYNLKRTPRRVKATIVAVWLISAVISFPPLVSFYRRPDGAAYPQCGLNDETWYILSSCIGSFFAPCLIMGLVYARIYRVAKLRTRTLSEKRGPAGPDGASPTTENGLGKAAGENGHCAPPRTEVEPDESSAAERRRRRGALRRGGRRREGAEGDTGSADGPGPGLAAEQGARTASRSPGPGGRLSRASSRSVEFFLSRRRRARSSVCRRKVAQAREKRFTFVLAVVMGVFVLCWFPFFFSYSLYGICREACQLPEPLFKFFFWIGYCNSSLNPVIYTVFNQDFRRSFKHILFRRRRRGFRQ
T1 sequence (P19328 whole entry): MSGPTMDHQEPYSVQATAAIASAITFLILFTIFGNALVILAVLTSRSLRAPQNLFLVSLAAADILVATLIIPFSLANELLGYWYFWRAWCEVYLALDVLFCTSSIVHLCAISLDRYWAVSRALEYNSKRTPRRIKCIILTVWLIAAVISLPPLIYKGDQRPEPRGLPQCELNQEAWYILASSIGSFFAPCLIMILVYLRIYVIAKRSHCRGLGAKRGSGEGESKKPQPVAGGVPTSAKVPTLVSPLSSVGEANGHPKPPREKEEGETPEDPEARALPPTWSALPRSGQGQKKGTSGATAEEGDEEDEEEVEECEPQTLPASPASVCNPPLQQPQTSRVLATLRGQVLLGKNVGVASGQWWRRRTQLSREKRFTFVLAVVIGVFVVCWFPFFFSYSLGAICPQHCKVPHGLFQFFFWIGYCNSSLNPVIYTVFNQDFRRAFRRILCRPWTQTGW
T1 sequence (P22909 whole entry): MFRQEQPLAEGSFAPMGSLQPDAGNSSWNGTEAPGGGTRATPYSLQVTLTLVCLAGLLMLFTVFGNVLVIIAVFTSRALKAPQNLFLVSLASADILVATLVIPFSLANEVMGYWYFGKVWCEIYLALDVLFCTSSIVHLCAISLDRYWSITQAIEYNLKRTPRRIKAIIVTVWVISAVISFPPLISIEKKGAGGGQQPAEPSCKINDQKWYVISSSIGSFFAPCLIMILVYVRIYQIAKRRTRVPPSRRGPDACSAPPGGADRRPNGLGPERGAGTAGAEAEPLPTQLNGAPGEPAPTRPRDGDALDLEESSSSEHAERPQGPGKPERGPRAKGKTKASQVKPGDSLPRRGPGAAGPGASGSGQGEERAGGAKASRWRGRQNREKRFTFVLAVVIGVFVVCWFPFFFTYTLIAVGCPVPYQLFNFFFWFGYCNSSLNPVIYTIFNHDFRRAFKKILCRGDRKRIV

[2] = target: T2, Adrenergic receptor alpha-1 (Rattus norvegicus, UniProt P15823+P23944+P43140); experiment: Binding affinity against Alpha-1 adrenergic receptor by displacing [3H]-prazosin radioligand in rat cortex membrane; type: cell membranes, Brain
T2 sequence (P15823 whole entry): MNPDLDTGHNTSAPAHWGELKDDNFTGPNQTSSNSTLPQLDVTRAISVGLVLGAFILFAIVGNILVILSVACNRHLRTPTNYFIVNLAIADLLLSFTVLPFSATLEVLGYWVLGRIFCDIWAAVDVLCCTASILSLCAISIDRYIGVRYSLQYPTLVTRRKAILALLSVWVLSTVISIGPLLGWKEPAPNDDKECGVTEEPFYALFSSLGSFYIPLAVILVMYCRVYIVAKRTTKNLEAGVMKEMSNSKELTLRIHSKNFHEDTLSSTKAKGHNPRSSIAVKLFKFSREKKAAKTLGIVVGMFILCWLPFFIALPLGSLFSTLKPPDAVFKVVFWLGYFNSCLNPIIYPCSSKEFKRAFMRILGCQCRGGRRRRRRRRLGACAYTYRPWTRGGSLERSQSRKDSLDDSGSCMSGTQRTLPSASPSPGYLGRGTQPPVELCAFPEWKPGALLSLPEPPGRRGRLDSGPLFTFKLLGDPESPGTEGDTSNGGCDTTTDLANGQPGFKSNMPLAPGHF
T2 sequence (P23944 whole entry): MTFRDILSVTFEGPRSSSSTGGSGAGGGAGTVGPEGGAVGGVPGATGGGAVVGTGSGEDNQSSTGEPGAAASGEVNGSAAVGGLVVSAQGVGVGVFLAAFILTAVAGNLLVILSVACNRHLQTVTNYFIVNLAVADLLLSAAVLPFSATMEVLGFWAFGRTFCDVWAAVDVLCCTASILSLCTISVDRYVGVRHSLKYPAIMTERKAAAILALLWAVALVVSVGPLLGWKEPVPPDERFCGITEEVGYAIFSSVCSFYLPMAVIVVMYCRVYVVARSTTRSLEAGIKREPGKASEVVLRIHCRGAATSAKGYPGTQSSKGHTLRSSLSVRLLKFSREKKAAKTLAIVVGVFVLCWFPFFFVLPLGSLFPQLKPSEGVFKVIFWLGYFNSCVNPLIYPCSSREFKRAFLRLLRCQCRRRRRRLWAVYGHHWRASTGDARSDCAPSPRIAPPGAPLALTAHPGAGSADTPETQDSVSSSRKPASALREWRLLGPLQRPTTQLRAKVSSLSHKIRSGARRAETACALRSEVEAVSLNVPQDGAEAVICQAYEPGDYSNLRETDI
T2 sequence (P43140 whole entry): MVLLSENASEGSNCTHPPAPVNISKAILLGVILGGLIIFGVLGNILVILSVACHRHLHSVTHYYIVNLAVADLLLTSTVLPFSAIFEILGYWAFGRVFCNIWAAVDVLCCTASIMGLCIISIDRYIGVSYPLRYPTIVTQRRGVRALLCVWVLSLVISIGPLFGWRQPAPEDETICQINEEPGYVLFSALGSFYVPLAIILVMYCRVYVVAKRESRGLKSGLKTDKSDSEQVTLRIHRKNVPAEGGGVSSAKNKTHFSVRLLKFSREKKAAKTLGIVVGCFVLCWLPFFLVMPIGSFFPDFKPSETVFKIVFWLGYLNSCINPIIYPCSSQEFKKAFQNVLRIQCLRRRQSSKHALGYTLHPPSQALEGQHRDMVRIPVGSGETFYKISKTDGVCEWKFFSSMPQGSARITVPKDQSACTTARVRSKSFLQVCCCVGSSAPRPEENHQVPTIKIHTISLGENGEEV
Summary of the method: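 Rat cerebral cortex membranes washed in 50 mM Tris-HCl pH 7.7 with 5 mM EDTA, stored at –80 °C, then assayed in 50 mM Tris-HCl pH 7.7 (0.2–0.3 mg protein). Incubation 60 min at 25 °C with 0.1 nM [3H]prazosin; nonspecific binding defined with 1 μM prazosin. Seven displacer concentrations in triplicate, GF/C filtration. IC50 by log-probit, Ki by Cheng–Prusoff (Kd 0.24 nM).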

[3] = target: T3, 5-hydroxytryptamine receptor 1A (Rattus norvegicus, UniProt P19327); experiment: Binding affinity against 5-hydroxytryptamine 1A receptor by displacing [3H]8-OH-DPAT radioligand in rat cortex membrane; type: cell membranes
T3 sequence (P19327 whole entry): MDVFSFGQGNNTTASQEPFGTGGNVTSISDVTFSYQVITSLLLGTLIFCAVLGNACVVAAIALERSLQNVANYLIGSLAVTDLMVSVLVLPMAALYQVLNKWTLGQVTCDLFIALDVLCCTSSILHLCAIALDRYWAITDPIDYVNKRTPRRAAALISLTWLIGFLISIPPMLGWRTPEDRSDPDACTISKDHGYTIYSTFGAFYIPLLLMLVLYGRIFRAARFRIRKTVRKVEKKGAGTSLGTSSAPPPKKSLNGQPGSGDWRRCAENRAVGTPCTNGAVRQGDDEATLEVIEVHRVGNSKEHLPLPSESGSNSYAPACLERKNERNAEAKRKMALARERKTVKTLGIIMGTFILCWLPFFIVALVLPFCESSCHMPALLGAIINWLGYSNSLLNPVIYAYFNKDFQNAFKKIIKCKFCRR
Summary of the method: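 Rat cortex membranes, pre-incubated 10 min at 37 °C to remove endogenous 5-HT, stored at –80 °C, then resuspended in 50 mM Tris-HCl pH 7.4 (0.2–0.3 mg protein). GF/C filtration, scintillation counting.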

[4] = target: T2, Adrenergic receptor alpha-1; experiment: Intrinsic activity for displacement of [3H]prazosin from Alpha-1 adrenergic receptor of rat cerebral cortex membrane in the presence of 1 nM GTP; type: tissue-based
Summary of the method: (§1)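 [3H]prazosin competition on rat cerebral cortex membranes, run with and without GTP (1 nM in table footnote, 1 mM in text). The GTP shift is the ratio of the affinity constant with GTP to that without. Values are means ± SEM of three experiments.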

[5] = target: T2, Adrenergic receptor alpha-1; experiment: Intrinsic activity for displacement of [3H]prazosin from Alpha-1 adrenergic receptor of rat cerebral cortex membrane in the absence of 1 nM GTP; type: tissue-based; summary of the method: as §1
[6] = target: T2, Adrenergic receptor alpha-1; experiment: Binding affinity against Alpha-1 adrenergic receptor by displacing [3H]prazosin radioligand in rat cortex membrane.; type: cell membranes, Brain
[7] = target: T2, Adrenergic receptor alpha-1; experiment: Intrinsic activity against Alpha-1 adrenergic receptor expressed as displacement of [3H]prazosin from rat cerebral cortex membrane in the absence of 1 nM GTP; type: tissue-based; summary of the method: as §1
[8] = target: T2, Adrenergic receptor alpha-1; experiment: Intrinsic activity against Alpha-1 adrenergic receptor expressed as displacement of [3H]prazosin from rat cerebral cortex membrane in the presence of 1 nM GTP; type: tissue-based; summary of the method: as §1

Compound	Ki [1] [nM]	Ki [2] [nM]	Ki [3] [nM]	other results
O=c1ccc(-n2cnc3ccccc32)nn1CCN1CCN(c2ccccc2Cl)CC1	265	70.4	1010	–
O=c1ccc(-n2cnc3ccccc32)nn1CCCCCCN1CCN(c2ccccc2Cl)CC1	31.5	15.1	617	–
COc1ccccc1N1CCN(CCCCn2nc(-n3cnc4ccccc43)ccc2=O)CC1	–	–	315	Ki [4]: 0.97 nM; Ki [5]: 1.2 nM
COc1ccccc1N1CCN(CCn2nc(-n3cnc4ccccc43)ccc2=O)CC1	350	33	541	–
COc1ccccc1N1CCN(CCn2nc(-n3ccc4ccccc43)ccc2=O)CC1	1098	22.7	310	–
O=c1ccc(-n2cnc3ccccc32)nn1CCCCN1CCN(c2ccccc2Cl)CC1	5.8	1.3	181	–
O=c1ccc(-n2cnc3ccccc32)nn1CCCCCN1CCN(c2ccccc2Cl)CC1	127	4.5	351	–
COc1ccccc1N1CCN(CCCn2nc(-n3ccc4ccccc43)ccc2=O)CC1	170	3.2	103	–
O=c1ccc(-n2cnc3ccccc32)nn1CCCCCCCN1CCN(c2ccccc2Cl)CC1	10.3	1	182	–
COc1ccccc1N1CCN(CCCCn2nc(-n3ccc4ccccc43)ccc2=O)CC1	20	–	253	Ki [7]: 1 nM; Ki [8]: 1.6 nM

Now from value to compound, other results behind:

Ki [1] [nM]	Ki [2] [nM]	Ki [3] [nM]	Compound	other results
113	6.4	106	COc1ccccc1N1CCN(CCCCCCn2nc(-n3cnc4ccccc43)ccc2=O)CC1	–
427	37.5	223	COc1ccccc1N1CCN(CCCCCn2nc(-n3ccnc3)ccc2=O)CC1	–
1492	237	–	COc1ccccc1N1CCN(CCn2nc(-n3ccnc3)ccc2=O)CC1	–
134	23.3	323	O=c1ccc(-n2ccnc2)nn1CCCCCN1CCN(c2ccccc2Cl)CC1	–
138	29.7	–	O=c1ccc(-n2ccnc2)nn1CCCCCCN1CCN(c2ccccc2Cl)CC1	–
131	52.5	–	COc1ccccc1N1CCN(CCCCCCn2nc(-n3ccnc3)ccc2=O)CC1	–
89.8	1.7	–	COc1ccccc1N1CCN(CCCCCCCn2nc(-n3cnc4ccccc43)ccc2=O)CC1	–
76.5	–	98.7	COc1ccccc1N1CCN(CCCCCCCn2nc(-n3ccnc3)ccc2=O)CC1	Ki [6]: 6 nM
104	2.8	514	COc1ccccc1N1CCN(CCCCCCn2nc(-n3ccc4ccccc43)ccc2=O)CC1	–
95.6	6.8	141	COc1ccccc1N1CCN(CCCCCn2nc(-n3ccc4ccccc43)ccc2=O)CC1	–
306	–	181	COc1ccccc1N1CCN(CCCCCCCn2nc(-n3ccc4ccccc43)ccc2=O)CC1	Ki [6]: 1.1 nM
2072	472	–	O=c1ccc(-n2ccnc2)nn1CCN1CCN(c2ccccc2Cl)CC1	–
65.2	24.6	–	O=c1ccc(-n2ccnc2)nn1CCCCN1CCN(c2ccccc2Cl)CC1	–
30.5	3.1	127	COc1ccccc1N1CCN(CCCCCn2nc(-n3cnc4ccccc43)ccc2=O)CC1	–
